Most compounds without a hit are left out; they make up all but 3% or so of the library.
PvdQ inh = P. aeruginosa PvdQ acylase inhibition; purified PvdQ acylase, fluorescence plate reader; inhibition, % at 10 µM; 340,000 compounds, 0.063% hits; in the data active = inhibition above about 30%, passing the limit was not always enough;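 note: 0% = vehicle neutral wells and 100% = reference inhibitor wells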
T cruzi repl = T. cruzi replication inhibition | T. cruzi beta-gal in NIH3T3, luminescence, 90 h | inhibition, % (no concentration beside the values) | 300,000 compounds, 1.4% hits;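 active = mean inhibition across valid replicates above about 55%, limit read from the data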;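 note: signal also drops with host cell toxicity which is not excluded here; 0% = plate median of DMSO wells and 100% = zero luminescence signal; higher percent means less beta-gal luminescence so fewer parasites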
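System: mouse NIH/3T3 fibroblasts infected with β-gal-expressing T. cruzi Tulahuen C4 / Input: NIH/3T3 cells, 5,000 per well / Buffer or medium: Low-serum DMEM with 2% FBS / Probe or stimulus: 5000 reporter trypomastigotes per well / Schedule: ≥90 h infection period, 3 h prior cell attachment / Measured by: GalScreen luminescence, 60 min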
CaV13 ICDI inh = Primary screen for inhibitors of IQ motif and Ca2+-dependent inactivation inhibitor domain binding in CACNA1D, Förster resonance energy transfer in living cells, …; inhibition, % at 12.3 µM; HEK cells, CFP/YFP FRET ICDI-IQ, plate reader, 10 min; percent FRET-ratio fall versus neutral wells; 340,000 compounds, 0.098% hits; AID 743397;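 active = mean replicate inhibition of at least 30% and at least 1% of replicates passing that level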;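 note: 0% = median of the neutral control wells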
HSF1 activator = increases HSF-1 driven luciferase reporter signal; activation, % at 9 µM; NIH3T3-HGL HSF-1 luciferase reporter, MG132, 8 h; 100% = twice DMSO control signal; 300,000 compounds, 1.7% hits;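 active = mean replicate activation of at least 50% with a set share of replicates each reaching 50%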;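 note: 0% = median of the neutral control wells and 100% = twice that signal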
PfHsp90 set2 = inhibits growth of yeast expressing Plasmodium falciparum Hsp90 | S. cerevisiae expressing PfHsp90, BacTiter-Glo ATP, 48 h; yeast lacking PDR1 and PDR3 efflux regulators | inhibition, % at 9.4 µM | 310,000 compounds, 0.32% hits;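 active = every replicate shows inhibition above about 80%, whatever the replicate mean, limit read from the data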;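 note: 0% = DMSO neutral controls and 100% = 20 µM radicicol positive controls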
Glyco luc inh = blocks N-linked glycosylation in D54 reporter cells. D54 ERlucT glycosylation luciferase reporter, 24 h; percent of 100 nM tunicamycin response. reporter increase, % at 12.5 µM. 360,000 compounds, 0.23% hits. AID 588692;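 active = mean luciferase reporter signal, scaled so untreated is 0 and the glycosylation-blocking control 100, at or above a set limit in every replicate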;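 note: luciferase carries N-glycosylation sites so blocking glycosylation raises the light; 0% = median of neutral control wells and 100% = median of 100 nM tunicamycin wells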
An asterisk follows results filed as active; nt = no result shown.

SMILES | PvdQ inh | T cruzi repl | CaV13 ICDI inh | HSF1 activator | PfHsp90 set2 | Glyco luc inh
CC(C)c1csc(CN2CCCC(CCC(=O)NCc3ccccc3F)C2)n1 (stereo not given) | -11 | 51 | -4 | 9 | 2 | 3
Cc1ccc(O)c(CNc2cnc3ccccc3c2)c1 | 1 | 13 | 0 | 30 | -12 | 2
NNC(=O)c1oc2nc(-c3cccs3)cc(-c3ccco3)c2c1N | -8 | 12 | -8 | -7 | 18 | 51*
CC(C)(C)n1nnnc1C(c1cccnc1)N1CCN(c2ccccc2)CC1 (stereo not given) | -9 | 55* | -5 | -10 | 66 | -2
O=C1C(Cc2ccccc2)Nc2ncnc(N3CCN(c4ccccc4)CC3)c2N1Cc1ccc(Br)cc1 (stereo not given) | 10 | nt | -7 | nt | 1 | -4
CCOCCCn1c(SCc2nc3ccccc3s2)nc2ccccc2c1=O | -11 | 13 | -2 | -4 | -2 | -13
COC(=O)[C@@]12C[C@@H](CC(=O)N3CCN(C(=O)c4ccco4)CC3)C(=O)N(Cc3ccccc3)C1=CCC(C)(C)C2 | nt | nt | -9 | nt | nt | nt
Cc1cc(NC(=O)CCCn2cnc([N+](=O)[O-])n2)no1 | -12 | 58* | -4 | -9 | 0 | 2
Cc1cnn(-c2cc(N/N=C/c3cccc(F)c3)ncn2)c1 | 2 | -7 | -4 | 56* | -30 | 0
COc1cc2c(cc1OC)CN(c1nc(CN3CCCCC3)nc3sc4c(c13)CCCC4)CC2 | -19 | 49 | -1 | 45 | -6 | -5
Cc1ccccc1C(=O)N1CCC[C@@H]1C(=O)N1CCC[C@H]1C(=O)NCc1ccccc1 | nt | nt | -10 | nt | nt | nt
CCOC(=O)Cc1ccc2sc(-c3ccccc3)nc2c1 | 2 | -3 | -16 | 92* | 1 | 5
O=[N+]([O-])c1ccc(/C=N/n2cnc3ccccc32)s1 | -7 | 73* | -18 | 63* | 105* | -20
O=[N+]([O-])c1ccc2nc(-c3ccc(Cl)cc3)[nH]c2c1 | -12 | -2 | -3 | 80* | 28 | -8
Nc1[nH]c(C(=O)c2ccccc2)c(-c2cccc3ccccc23)c1C(=O)c1ccc(Br)cc1 | nt | nt | -22 | nt | nt | nt
CNC(=O)OCc1nc(SSC(C)(C)C)n(C)c1COC(=O)NC | -20 | nt | -6 | nt | 16 | 15
O=C1c2c(-c3ccc(Br)cc3)noc2CCN1Cc1cn(Cc2cccnc2)nn1 | nt | nt | -12 | nt | nt | nt
Cc1cccc(/C=N/Nc2cc(N3CCOCC3)nc(N3CCOCC3)n2)c1 | 20 | 69* | 16 | 7 | 11 | -7
COc1ncccc1-c1cc2nc(NCCNC(C)=O)n(C)c(=O)c2s1 | nt | nt | -6 | nt | nt | 3
Clc1ccc2[nH]c3c(c2c1)CCc1cn[nH]c1-3 | 22 | 6 | nt | 46 | 110* | 4
CN(C(=O)CSc1ncnc2c(-c3cccs3)nsc12)C1CCCCC1 | nt | nt | -4 | nt | nt | nt
CC(=O)c1cccc(N(CC(=O)Nc2ccc(F)cc2F)S(C)(=O)=O)c1 | -23 | -4 | -7 | 55* | -20 | 1
Cc1ccc(N/C(N)=N/c2nc(C)cc(N3CCCCC3)n2)c(C)c1 | -1 | 69* | -5 | nt | -5 | 11
O=C(/C=C/c1ccc([N+](=O)[O-])cc1)N1CCN(Cc2ccccc2)CC1 | -3 | 35 | -3 | -2 | 7 | -2
CCn1c2ccccc2c2cc(CNCCCN3CCOCC3)ccc21 | -23 | 61* | -4 | 11 | 6 | 0
SMILES | PvdQ inh | T cruzi repl | CaV13 ICDI inh | HSF1 activator | PfHsp90 set2 | Glyco luc inh
O=C(NCCc1ccc(Cl)cc1)c1n[nH]c2ccccc12 | -7 | nt | -1 | nt | 11 | 2
Cc1ccc(NC(=O)C2CCCN(C(=O)c3ccc(Cl)cc3)C2)cc1S(=O)(=O)N1CCOCC1 (stereo not given) | 1 | 62* | 3 | 19 | nt | -3
CC(C)(C)OC(=O)C[C@H]1C/C=C\C[C@@H](CC(=O)N(CCO)Cc2ccccc2)C(=O)NC[C@@H](c2ccccc2)OC1=O | -17 | nt | -4 | nt | -3 | 5
CCC(=O)N1CCN(c2cc(N3CCN(C)CC3)c(F)cc2[N+](=O)[O-])CC1 | -2 | 69* | -3 | 0 | 24 | -4
OCC1OC(n2cnc3c(SCc4ccccc4)ncnc32)C(O)C1O (stereo not given) | -12 | nt | -17 | nt | -16 | 113*
COc1ccc(/C=C/C2=CCN(Cc3ccc(OC)cc3)CC2)cc1 | -4 | 58* | -6 | 9 | 28 | -2
CCN(CC)c1nc(SCCOC(=O)Nc2ccccc2)nc(N(CC)CC)n1 | 6 | 68* | -9 | 8 | 17 | -5
COc1cc(-c2noc(C)c2-c2ccc3[nH]ccc3c2)cc(OC)c1OC | 13 | 25 | nt | -3 | -7 | 48*
CCN(CC)c1ccc(/C=N/NC(=S)NCc2ccc(OC)cc2)cc1 | -6 | 34 | -3 | 53* | 0 | -2
CC(C)(C)C1CCC(OCC(O)CN2CCN(c3ccccn3)CC2)CC1 (stereo not given) | -5 | 37 | 1 | -44 | -47 | -1
Nc1ccc(S(=O)(=O)Nc2nccs2)cc1N=Nc1ccccc1[N+](=O)[O-] | 1 | nt | -6 | nt | -6 | -2
CC12CN3CC(C)(CN(C1)C3c1ccc([N+](=O)[O-])o1)C2=O (stereo not given) | -12 | 80* | -4 | nt | -63 | 1
O=C(Nc1nccs1)c1ccc(-c2ccccc2Cl)o1 | -1 | -5 | -5 | 61* | -72 | -2
Cc1ccc(/C=N/NC(=O)CN2CCN(S(=O)(=O)c3ccc(Br)cc3)CC2)s1 | -2 | -17 | -15 | 8 | -4 | 1
N#Cc1ccc(C(=O)Nc2cc(S(=O)(=O)N3CCOCC3)ccc2N2CCOCC2)cc1 | nt | nt | -12 | nt | nt | 4
C[C@H](O)[C@@H]1C(=O)N2CCc3c([nH]c4c(-c5ccccc5)cccc34)[C@@H]2C[C@@H]1N(C)C(=O)c1ccccc1F | nt | nt | -5 | nt | nt | nt
OC(c1ccc(Cl)cc1)c1ncc(-c2ccccc2Cl)[nH]1 (stereo not given) | nt | nt | -7 | nt | nt | -1
Oc1c(N=NC(=S)Nc2ccccc2F)c2ccccc2n1Cc1ccc(Cl)cc1 | -9 | 61* | -4 | -19 | -25 | 1
Nc1cccc2c1C(=O)N(C(=O)/C=C/c1cccc(F)c1)C2=O | -3 | -32 | -93 | 22 | 1 | 17
COc1cccc(NC(=O)COC(=O)C2CCCCC2)c1 | -1 | nt | -15 | nt | -3 | 1
CCc1nc2ccc(C(=O)N3CCN(C(=O)c4ccco4)CC3)cn2c1N(C)C(=O)c1cccc(OC)c1 | nt | nt | -5 | nt | nt | -2

Screening data: PubChem, Broad Institute
